Values joined by “and” are separate entries in the source; they are usually repeats but may differ in a detail not shown here. Identical values can stand only once.
System: HEK-293T
Assay: Multiplex assay against HEK293T;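 as to Population Tubulin-Different-Phenotype (%): share of the cells with healthy nuclei that show this phenotype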
Type: toxicity, cell-based
Settings: human
Procedure, shortened: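 With compound added, live cells were imaged on a CQ1 microscope at 37°C and 5% CO2; staining with Hoechst33342, BioTracker Green Microtubule Cytoskeleton Dye, MitoTracker Red and Annexin V Alexa Fluor 680 had been done at seeding. The CellPathfinder machine-learning gating scheme split cells into Hoechst high-intensity objects or normal cells, normal cells into healthy, pyknosed or fragmented nuclei, and pyknosed cells into mitotic or apoptotic. The tubulin, mitochondrial-mass and membrane-permeability phenotypes are per cents of healthy-nucleus cells.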

[1] = 12 h, 1 µM, compound concentration 1 uM, replicate 1
[2] = 12 h, 1 µM, compound concentration 1 uM, replicate 2
[3] = 12 h, 10 µM, compound concentration 10 uM, replicate 1
[4] = 12 h, 10 µM, compound concentration 10 uM, replicate 2
[5] = 24 h, 1 µM, compound concentration 1 uM, replicate 1
[6] = 24 h, 1 µM, compound concentration 1 uM, replicate 2
[7] = 24 h, 10 µM, compound concentration 10 uM, replicate 1
[8] = 24 h, 10 µM, compound concentration 10 uM, replicate 2
[9] = 48 h, 10 µM, compound concentration 10 uM, replicate 1
[10] = 48 h, 10 µM, compound concentration 10 uM, replicate 2

Cc1c(Nc2ccc(S(=O)(=O)N3CCN(C)CC3)cc2F)nc2ccc(-c3cnn(C4CC4)c3)cn2c1=O
Population Apoptotic (%) [1]: 19%
Population Fragmented Nuclei (%) [1]: 13%
Population Healthy Nuclei (%) [1]: 67%
Population Hoechst High Intensity Objects (%) [1]: 9%
Population Membrane Permeable-Phenotype (%) [1]: 4%
Population Mitochondria Different-Phenotype (%) [1]: 6%
Population Mitotic Cells (%) [1]: 80%
Population Normal (%) [1]: 90%
Population Pyknosed Nuclei (%) [1]: 18%
Population Tubulin-Different-Phenotype (%) [1]: 6%
Total Cell Count [1]: 755
Population Apoptotic (%) [2]: 10%
Population Fragmented Nuclei (%) [2]: 7%
Population Healthy Nuclei (%) [2]: 87%
Population Hoechst High Intensity Objects (%) [2]: 2%
Population Membrane Permeable-Phenotype (%) [2]: 2%
Population Mitochondria Different-Phenotype (%) [2]: 9%
Population Mitotic Cells (%) [2]: 89%
Population Normal (%) [2]: 97%
Population Pyknosed Nuclei (%) [2]: 4%
Population Tubulin-Different-Phenotype (%) [2]: 10%
Total Cell Count [2]: 1860
Population Apoptotic (%) [3]: 43% and 17%
Population Fragmented Nuclei (%) [3]: 44% and 17%
Population Healthy Nuclei (%) [3]: 37% and 61%
Population Hoechst High Intensity Objects (%) [3]: 45% and 18%
Population Membrane Permeable-Phenotype (%) [3]: 2% and 7%
Population Mitotic Cells (%) [3]: 56% and 82%
Population Normal (%) [3]: 54% and 81%
Population Pyknosed Nuclei (%) [3]: 18% and 20%
Population Tubulin-Different-Phenotype (%) [3]: 40% and 15%
Total Cell Count [3]: 1012 and 786
Population Apoptotic (%) [4]: 16% and 6%
Population Fragmented Nuclei (%) [4]: 14% and 9%
Population Healthy Nuclei (%) [4]: 32% and 84%
Population Hoechst High Intensity Objects (%) [4]: 22% and 9%
Population Membrane Permeable-Phenotype (%) [4]: 4% and 8%
Population Mitotic Cells (%) [4]: 83% and 93%
Population Normal (%) [4]: 77% and 90%
Population Tubulin-Different-Phenotype (%) [4]: 64% and 33%
Population Apoptotic (%) [5]: 15%
Population Fragmented Nuclei (%) [5]: 11%
Population Healthy Nuclei (%) [5]: 77%
Population Hoechst High Intensity Objects (%) [5]: 5%
Population Membrane Permeable-Phenotype (%) [5]: 8%
Population Mitochondria Different-Phenotype (%) [5]: 4%
Population Mitotic Cells (%) [5]: 84%
Population Normal (%) [5]: 94%
Population Pyknosed Nuclei (%) [5]: 10%
Population Tubulin-Different-Phenotype (%) [5]: 10%
Total Cell Count [5]: 923
Population Apoptotic (%) [6]: 1%
Population Fragmented Nuclei (%) [6]: 23%
Population Healthy Nuclei (%) [6]: 74%
Population Hoechst High Intensity Objects (%) [6]: 2%
Population Membrane Permeable-Phenotype (%) [6]: 7%
Population Mitochondria Different-Phenotype (%) [6]: 2%
Population Mitotic Cells (%) [6]: 98%
Population Normal (%) [6]: 97%
Population Pyknosed Nuclei (%) [6]: 1%
Population Tubulin-Different-Phenotype (%) [6]: 14%
Total Cell Count [6]: 3127
Population Apoptotic (%) [7]: 41%
Population Healthy Nuclei (%) [7]: 39% and 75%
Population Membrane Permeable-Phenotype (%) [7]: 8%
Population Mitotic Cells (%) [7]: 58% and 76%
Population Normal (%) [7]: 56% and 86%
Population Pyknosed Nuclei (%) [7]: 16% and 12%
Population Tubulin-Different-Phenotype (%) [7]: 51% and 32%
Total Cell Count [7]: 1052 and 818
Population Fragmented Nuclei (%) [8]: 11% and 14%
Population Healthy Nuclei (%) [8]: 42% and 80%
Population Mitotic Cells (%) [8]: 77% and 93%
Population Normal (%) [8]: 75% and 92%
Population Tubulin-Different-Phenotype (%) [8]: 64% and 49%
Population Apoptotic (%) [9]: 44%
Population Fragmented Nuclei (%) [9]: 37%
Population Healthy Nuclei (%) [9]: 47%
Population Hoechst High Intensity Objects (%) [9]: 40%
Population Membrane Permeable-Phenotype (%) [9]: 5%
Population Mitochondria Different-Phenotype (%) [9]: 35%
Population Mitotic Cells (%) [9]: 55%
Population Normal (%) [9]: 59%
Population Pyknosed Nuclei (%) [9]: 14%
Population Tubulin-Different-Phenotype (%) [9]: 58%
Total Cell Count [9]: 1023
Population Apoptotic (%) [10]: 26%
Population Fragmented Nuclei (%) [10]: 12%
Population Healthy Nuclei (%) [10]: 61%
Population Hoechst High Intensity Objects (%) [10]: 19%
Population Membrane Permeable-Phenotype (%) [10]: 12%
Population Mitotic Cells (%) [10]: 73%
Population Normal (%) [10]: 80%
Population Pyknosed Nuclei (%) [10]: 25%
Population Tubulin-Different-Phenotype (%) [10]: 69%
Total Cell Count [10]: 372

Reference: ChEMBL document CHEMBL4689842, “EUbOPEN Chemogenomics Library wave 1” (2021)
